Three molecules from ChEMBL document CHEMBL2216748 (J Med Chem, 2012) can be followed below.

Molecules are shown by their SMILES. Active and inactive are the calls of the source. The rule behind the calls is not given here.

Series [1] concerns the target T1, Ribosyldihydronicotinamide dehydrogenase [quinone] (Homo sapiens, UniProt P16083).
T1 sequence (P16083 whole entry): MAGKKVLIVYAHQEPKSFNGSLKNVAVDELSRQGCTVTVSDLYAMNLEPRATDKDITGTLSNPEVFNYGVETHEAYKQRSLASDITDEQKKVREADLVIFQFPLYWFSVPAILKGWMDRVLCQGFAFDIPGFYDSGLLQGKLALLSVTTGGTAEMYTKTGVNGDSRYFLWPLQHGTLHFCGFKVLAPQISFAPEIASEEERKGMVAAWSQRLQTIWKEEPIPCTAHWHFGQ
The series is described as follows: Displacement of (S)-N4-(4-(3-(2-((4-carbamimidoylphenylamino)methyl)-1-methyl-N-(pyridin-2-yl)-1H-benzo[d]imidazole-5-carboxamido)propanamido)butyl)-N1-(15-oxo-19-((3aS,4S,6aR)-2-oxohexahydro-1H-thieno[3,4-d]imidazol-4-yl)-4,7,10-trioxa-14-azanonadecyl)-2-(4-(3-(trifluoromethyl)-3H-diazirin-3-yl)benzamido)succinamide from human recombinant NQO2 after 1 hr by densitometric analysis.

The target of series [2] is T1, Ribosyldihydronicotinamide dehydrogenase [quinone]. The series is described as follows: Inhibition of human recombinant NQO2-mediated mitomycin C metabolism using NADH as cosubstrate incubated for 5 mins prior to NADH addition measured after 30 mins by spectrophotometric analysis. The method, boiled down:
(§1)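 NQO2 (0.5 μM) with mitomycin C (50 μM) and four inhibitor concentrations in 100 mM potassium phosphate pH 5.8, 5 min at room temperature. Increasing NADH was then added and A340 followed for 30 min at rt. Ki from Lineweaver–Burk, IC50 from competitive Michaelis–Menten kinetics. Two experiments, duplicate points each.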

Series [3] in a line: Inhibition of human alpha thrombin using Boc-Val-Pro-Arg-AMC as substrate after 2 hrs by fluorometric analysis. The essentials: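 Human α-thrombin at 5.5 ng/mL final with Boc-Val-Pro-Arg-AMC (15 μM) in 50 mM Tris pH 7.5, 150 mM NaCl, 0.05% Tween 20. Compound tested as 16 two-fold dilutions in DMSO, 2.5 mM to 75 nM. Incubated 2 h at room temperature; fluorescence read at ex 355, em 460 nm for percent inhibition.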

Series [4] deals with T1, Ribosyldihydronicotinamide dehydrogenase [quinone]. The series is described as follows: Competitive inhibition of human recombinant NQO2-mediated mitomycin C metabolism using NADH as cosubstrate incubated for 5 mins prior to NADH addition measured after 30 mins by Michaelis-Menten plot analysis. The essentials: as §1
The target in series [5] is Heterogeneous nuclear ribonucleoproteins C1/C2 (Homo sapiens) (UniProt P07910). The series is described as follows: Binding affinity to HNRPC in human K562 cell lysate after 1 hr by capture compound based LC/MS analysis. Format: cell-free. The essentials: (§2)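 Capture compound MS: 400 μg HepG2 or K562 lysate in capture buffer, precleared with streptavidin beads 30 min at 4 °C. Competition controls preincubated 30 min at 4 °C with free drug (10 μL of 1 mM). Capture compound (10 μL of 50 μM) equilibrated 1 h at 4 °C, UV-irradiated 10 min, streptavidin bead pulldown, on-bead trypsin digestion, nanoLC-MS/MS. Spectral counts compared capture vs competition (t test). HepG2 in quadruplicate, K562 in duplicate.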
Sequence of Heterogeneous nuclear ribonucleoproteins C1/C2 (Homo sapiens) (P07910 whole entry): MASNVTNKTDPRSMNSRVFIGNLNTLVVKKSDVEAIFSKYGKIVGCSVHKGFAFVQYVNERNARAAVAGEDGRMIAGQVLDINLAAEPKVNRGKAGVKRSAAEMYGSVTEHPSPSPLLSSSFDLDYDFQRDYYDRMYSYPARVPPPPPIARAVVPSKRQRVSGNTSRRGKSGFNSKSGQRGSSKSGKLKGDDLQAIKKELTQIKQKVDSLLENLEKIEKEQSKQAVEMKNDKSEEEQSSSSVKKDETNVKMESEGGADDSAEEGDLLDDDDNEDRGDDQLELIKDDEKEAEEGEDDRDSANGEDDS

Series [6] has as its target Histamine N-methyltransferase (Homo sapiens) (UniProt P50135). The series is described as follows: Binding affinity to HNMT in human HepG2 cell lysate after 1 hr by capture compound based LC/MS analysis. It counts as cell-free. The essentials:
as §2

In series [7] the target is Adenosine kinase (Homo sapiens) (UniProt P55263). The series is described as follows: Binding affinity to ADK in human HepG2 cell lysate after 1 hr by capture compound based LC/MS analysis. It counts as cell-free. The essentials:
as §2

Series [8] concerns the target Heterogeneous nuclear ribonucleoproteins C1/C2 (Homo sapiens) (UniProt P07910). The series is described as follows: Binding affinity to HNRPC in human HepG2 cell lysate after 1 hr by capture compound based LC/MS analysis. It counts as cell-free. The method, boiled down: as §2
Series [9] has as its target Adenosine kinase (Homo sapiens) (UniProt P55263). The series is described as follows: Binding affinity to ADK in human K562 cell lysate after 1 hr by capture compound based LC/MS analysis. It counts as cell-free. The essentials:
as §2

The target of series [10] is Histamine N-methyltransferase (Homo sapiens) (UniProt P50135). The series is described as follows: Binding affinity to HNMT in human K562 cell lysate after 1 hr by capture compound based LC/MS analysis. Format: cell-free. The essentials:
as §2

Series [11] has as its target Prothrombin (Homo sapiens) (UniProt P00734). The series is described as follows: Binding affinity to human recombinant thrombin after 1 hr by Western blot analysis. The essentials:
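Purified human recombinant thrombin (2 μg) incubated with capture compound for 1 h at 4 °C, with or without preincubation with free drug as competitor. Sample UV-irradiated 10 min, captured on streptavidin beads, then analysed by silver-stained SDS-PAGE and by streptavidin-HRP blot to detect covalent biotinylation.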
(In western blotting, separated proteins are transferred to a membrane and probed.)

Series [12] in a line: Thermal stability of the compound. It counts as physicochemical. The essentials: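 Capture compound incubated 30 min native at 4 °C or denatured at 80 °C as thermal stress. Biological stress was 30 min in HepG2 lysate at 4 and 37 °C. UV irradiation for 10 and 30 min was checked for a single defined photoproduct.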
Series [13] addresses T2, Hypoxia up-regulated protein 1 (Homo sapiens) (UniProt Q9Y4L1).
T2 sequence (whole entry): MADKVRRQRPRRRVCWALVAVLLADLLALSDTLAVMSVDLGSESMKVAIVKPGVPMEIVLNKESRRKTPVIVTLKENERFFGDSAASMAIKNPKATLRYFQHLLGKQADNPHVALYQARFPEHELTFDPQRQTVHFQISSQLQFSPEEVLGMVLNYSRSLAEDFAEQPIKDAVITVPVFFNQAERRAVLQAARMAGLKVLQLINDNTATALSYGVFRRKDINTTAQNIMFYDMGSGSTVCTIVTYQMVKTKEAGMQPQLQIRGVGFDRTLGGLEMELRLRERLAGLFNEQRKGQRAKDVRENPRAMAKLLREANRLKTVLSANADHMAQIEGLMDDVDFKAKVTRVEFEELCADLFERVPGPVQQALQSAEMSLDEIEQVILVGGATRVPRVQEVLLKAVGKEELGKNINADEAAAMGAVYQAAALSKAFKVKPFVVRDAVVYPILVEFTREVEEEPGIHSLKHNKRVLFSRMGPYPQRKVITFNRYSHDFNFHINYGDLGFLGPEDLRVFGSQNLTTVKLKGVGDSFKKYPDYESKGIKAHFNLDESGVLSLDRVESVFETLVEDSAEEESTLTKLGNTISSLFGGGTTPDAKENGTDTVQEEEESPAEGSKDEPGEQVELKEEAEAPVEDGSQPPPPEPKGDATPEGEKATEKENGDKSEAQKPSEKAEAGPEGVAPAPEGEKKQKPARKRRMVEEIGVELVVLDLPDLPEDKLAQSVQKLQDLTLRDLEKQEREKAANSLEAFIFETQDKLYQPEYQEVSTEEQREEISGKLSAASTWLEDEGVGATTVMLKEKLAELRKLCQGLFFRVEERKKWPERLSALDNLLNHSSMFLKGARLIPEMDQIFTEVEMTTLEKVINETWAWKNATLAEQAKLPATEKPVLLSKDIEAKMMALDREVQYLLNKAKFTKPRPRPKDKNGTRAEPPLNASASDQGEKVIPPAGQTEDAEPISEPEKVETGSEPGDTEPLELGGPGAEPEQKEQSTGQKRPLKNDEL
The series is described as follows: Binding affinity to HYOU1 in human HepG2 cell lysate after 1 hr by capture compound based LC/MS analysis. Format: cell-free. The essentials: as §2

Series [14] deals with T2, Hypoxia up-regulated protein 1 (Homo sapiens). The series is described as follows: Binding affinity to HYOU1 in human K562 cell lysate after 1 hr by capture compound based LC/MS analysis. Format: cell-free. The method, boiled down:
as §2

Sequence of Histamine N-methyltransferase (Homo sapiens) (P50135 whole entry): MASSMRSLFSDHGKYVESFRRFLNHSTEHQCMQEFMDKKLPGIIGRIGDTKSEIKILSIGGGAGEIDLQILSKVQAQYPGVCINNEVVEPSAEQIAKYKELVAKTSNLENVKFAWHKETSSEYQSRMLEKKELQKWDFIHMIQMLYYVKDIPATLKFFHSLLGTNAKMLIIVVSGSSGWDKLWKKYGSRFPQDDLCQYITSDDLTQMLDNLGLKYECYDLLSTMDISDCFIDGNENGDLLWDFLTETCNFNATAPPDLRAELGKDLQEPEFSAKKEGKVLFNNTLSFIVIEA
Sequence of Adenosine kinase (Homo sapiens) (P55263 2-362 limits assumed): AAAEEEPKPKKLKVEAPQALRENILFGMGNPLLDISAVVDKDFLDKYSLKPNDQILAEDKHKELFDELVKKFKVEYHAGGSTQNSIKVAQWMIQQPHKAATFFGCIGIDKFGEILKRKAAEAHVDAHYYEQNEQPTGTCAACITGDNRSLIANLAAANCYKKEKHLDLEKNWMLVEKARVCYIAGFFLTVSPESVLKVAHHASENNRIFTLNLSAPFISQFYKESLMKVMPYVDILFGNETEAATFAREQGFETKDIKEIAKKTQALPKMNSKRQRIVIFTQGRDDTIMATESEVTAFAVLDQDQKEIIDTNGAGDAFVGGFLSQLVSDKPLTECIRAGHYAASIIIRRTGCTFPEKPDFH

For `CCOC(=O)CCN(C(=O)c1ccc2c(c1)nc(CNc1ccc(C(=N)N)cc1)n2C)c1ccccn1` [DABIGATRAN ETHYL ESTER], the IC50 is 1.5 µM in [1], 0.0012 µM in series [3] and 0.8 µM in series [4]. The Ki in series [2] is 0.9 µM.
On to `[H]/N=C(/N)c1ccc(NCc2nc3cc(C(=O)N(CCC(=O)O)c4ccccn4)ccc3n2C)cc1` [DABIGATRAN], for which the results for the IC50 in series [1] and in series [4] were 11 µM and over 10 µM, respectively. In addition, the Ki in series [2] is 70 µM.
Consider `Cn1c(CNc2ccc(C(=N)NCCCCNC(=O)C[C@H](NC(=O)c3ccc(C4(C(F)(F)F)N=N4)cc3)C(=O)NCCCOCCOCCOCCCNC(=O)CCCC[C@@H]3SC[C@@H]4NC(=O)N[C@@H]43)cc2)nc2cc(C(=O)N(CCC(=O)O)c3ccccn3)ccc21`, for which the outcome in series [5], in [9], in [10], in series [11] and in [14] was inactive. The outcome in series [6], in [7], in series [8] and in series [13] was Active. Moreover, the Stability result in series [12] was “Stable”.

As a reminder, the IC50 is the concentration at which inhibition is half-maximal. For orientation: Ki means a dissociation constant, usually derived from enzyme kinetics or from competition with a known ligand.
